SMILES strings stand for the structures.

Assay [1] concerns the target T1, Diacylglycerol lipase-beta (Mus musculus) (UniProt Q91WC9).
T1 sequence (whole entry): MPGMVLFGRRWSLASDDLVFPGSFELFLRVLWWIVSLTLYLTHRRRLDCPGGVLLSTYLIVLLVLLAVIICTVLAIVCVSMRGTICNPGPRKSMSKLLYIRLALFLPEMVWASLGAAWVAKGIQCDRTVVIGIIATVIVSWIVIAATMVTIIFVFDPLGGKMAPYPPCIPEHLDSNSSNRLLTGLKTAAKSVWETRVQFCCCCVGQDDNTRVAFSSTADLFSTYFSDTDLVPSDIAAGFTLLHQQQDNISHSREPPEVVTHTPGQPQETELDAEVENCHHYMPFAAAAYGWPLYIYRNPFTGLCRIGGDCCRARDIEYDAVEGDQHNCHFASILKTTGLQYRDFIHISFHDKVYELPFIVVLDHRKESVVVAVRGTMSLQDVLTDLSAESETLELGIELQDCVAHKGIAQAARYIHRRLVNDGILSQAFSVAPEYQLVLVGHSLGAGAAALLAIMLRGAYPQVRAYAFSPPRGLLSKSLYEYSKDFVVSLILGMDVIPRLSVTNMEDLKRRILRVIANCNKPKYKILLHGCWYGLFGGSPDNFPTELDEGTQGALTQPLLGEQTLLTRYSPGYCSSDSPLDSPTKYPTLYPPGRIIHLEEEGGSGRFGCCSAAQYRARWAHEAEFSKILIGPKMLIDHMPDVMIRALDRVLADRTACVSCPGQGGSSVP
In words: Inhibition of FP-rhodamine-labelled recombinant mouse DAGLbeta expressed in HEK293T cells at 1 uM preincubated for 30 mins followed by FP-rhodamine labelling measured after 30 mins by gel-based competitive ABPP assay. Type of assay: cell-based. Particulars: HEK-293T. The method in brief: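 Mouse DAGLβ transiently overexpressed in HEK293T. Lysate diluted to 0.3 mg/mL in 50 mM HEPES pH 7.2, 100 mM NaCl, 5 mM CaCl₂, 0.1% Triton X-100, 10% DMSO. Compound preincubated 30 min at 37 °C, then 1 μM probe for 30 min at 37 °C, SDS-PAGE and in-gel fluorescence.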

Assay [2] has as its target Fatty acid synthase (Mus musculus) (UniProt P19096). Particulars: Neuro2a, 3 nM.
Assay [3] deals with Tripeptidyl-peptidase 2 (Mus musculus) (UniProt Q64514). Particulars: Neuro2a, 3 nM.
Sequence of Tripeptidyl-peptidase 2 (Mus musculus) (Q64514 whole entry): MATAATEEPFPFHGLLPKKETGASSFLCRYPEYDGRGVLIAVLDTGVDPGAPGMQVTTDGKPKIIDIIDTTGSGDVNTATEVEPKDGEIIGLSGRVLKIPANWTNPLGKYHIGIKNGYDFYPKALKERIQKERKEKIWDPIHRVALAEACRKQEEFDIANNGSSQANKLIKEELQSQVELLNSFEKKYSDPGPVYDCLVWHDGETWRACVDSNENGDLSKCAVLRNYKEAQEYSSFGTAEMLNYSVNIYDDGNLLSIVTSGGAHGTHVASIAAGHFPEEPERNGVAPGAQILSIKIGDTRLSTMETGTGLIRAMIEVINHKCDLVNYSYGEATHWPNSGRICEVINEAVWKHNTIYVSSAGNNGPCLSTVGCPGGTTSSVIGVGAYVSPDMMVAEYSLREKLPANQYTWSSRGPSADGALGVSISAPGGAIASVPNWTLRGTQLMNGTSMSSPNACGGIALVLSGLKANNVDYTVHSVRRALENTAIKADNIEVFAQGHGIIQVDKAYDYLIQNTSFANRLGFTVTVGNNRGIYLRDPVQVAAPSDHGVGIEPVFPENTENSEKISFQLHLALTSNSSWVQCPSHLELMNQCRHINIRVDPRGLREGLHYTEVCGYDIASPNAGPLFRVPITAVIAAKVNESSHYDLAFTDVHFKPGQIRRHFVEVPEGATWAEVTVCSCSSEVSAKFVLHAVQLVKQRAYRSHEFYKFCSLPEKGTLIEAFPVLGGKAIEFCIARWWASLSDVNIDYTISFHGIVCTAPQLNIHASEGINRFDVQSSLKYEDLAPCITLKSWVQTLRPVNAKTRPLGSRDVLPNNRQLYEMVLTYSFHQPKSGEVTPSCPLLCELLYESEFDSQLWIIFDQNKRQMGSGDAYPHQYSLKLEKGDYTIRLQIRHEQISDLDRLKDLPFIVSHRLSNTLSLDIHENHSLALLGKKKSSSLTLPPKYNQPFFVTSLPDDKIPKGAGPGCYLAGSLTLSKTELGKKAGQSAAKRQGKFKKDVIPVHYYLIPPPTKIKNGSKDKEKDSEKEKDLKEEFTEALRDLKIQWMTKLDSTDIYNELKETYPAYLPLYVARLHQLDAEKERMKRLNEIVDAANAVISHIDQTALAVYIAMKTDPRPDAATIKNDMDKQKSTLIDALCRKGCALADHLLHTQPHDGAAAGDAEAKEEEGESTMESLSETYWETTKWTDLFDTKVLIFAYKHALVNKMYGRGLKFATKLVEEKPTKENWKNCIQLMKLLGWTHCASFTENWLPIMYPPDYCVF
Assay [4] deals with T2, Acetylcholinesterase (Mus musculus) (UniProt P21836).
T2 sequence (whole entry): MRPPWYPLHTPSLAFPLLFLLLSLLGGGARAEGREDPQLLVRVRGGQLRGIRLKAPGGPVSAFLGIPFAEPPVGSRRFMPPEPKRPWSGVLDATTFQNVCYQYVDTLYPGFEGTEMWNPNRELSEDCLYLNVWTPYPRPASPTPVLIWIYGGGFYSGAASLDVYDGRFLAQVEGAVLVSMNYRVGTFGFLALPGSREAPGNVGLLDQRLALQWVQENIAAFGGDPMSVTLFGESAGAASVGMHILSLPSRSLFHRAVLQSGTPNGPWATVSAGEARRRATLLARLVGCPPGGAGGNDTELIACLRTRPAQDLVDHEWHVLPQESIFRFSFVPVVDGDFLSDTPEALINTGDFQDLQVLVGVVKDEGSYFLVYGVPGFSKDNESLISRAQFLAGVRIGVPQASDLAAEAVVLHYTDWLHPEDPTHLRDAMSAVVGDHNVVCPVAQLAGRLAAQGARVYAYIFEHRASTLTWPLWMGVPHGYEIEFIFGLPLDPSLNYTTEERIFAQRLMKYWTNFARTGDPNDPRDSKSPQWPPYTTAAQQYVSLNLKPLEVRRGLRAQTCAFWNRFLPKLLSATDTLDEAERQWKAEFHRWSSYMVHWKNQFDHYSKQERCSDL
As to conditions: Neuro2a, 3 nM.

The target of assay [5] is T3, Acyl-coenzyme A thioesterase 1 (Mus musculus) (UniProt O55137).
T3 sequence (whole entry): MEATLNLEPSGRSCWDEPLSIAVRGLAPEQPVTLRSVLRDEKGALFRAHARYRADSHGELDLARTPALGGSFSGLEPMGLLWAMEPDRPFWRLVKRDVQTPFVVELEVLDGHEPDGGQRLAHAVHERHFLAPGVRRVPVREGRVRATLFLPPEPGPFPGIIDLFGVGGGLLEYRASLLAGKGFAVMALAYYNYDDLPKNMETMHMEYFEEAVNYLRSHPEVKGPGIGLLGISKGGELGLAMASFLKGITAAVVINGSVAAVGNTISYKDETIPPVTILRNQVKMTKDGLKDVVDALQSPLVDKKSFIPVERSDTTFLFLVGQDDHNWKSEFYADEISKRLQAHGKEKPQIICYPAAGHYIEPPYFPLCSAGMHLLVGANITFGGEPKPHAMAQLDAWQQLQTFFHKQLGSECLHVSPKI
Particulars: Neuro2a, 3 nM.

The target in assay [6] is T4, Lysophospholipase-like protein 1 (Mus musculus) (UniProt Q3UFF7).
T4 sequence (whole entry): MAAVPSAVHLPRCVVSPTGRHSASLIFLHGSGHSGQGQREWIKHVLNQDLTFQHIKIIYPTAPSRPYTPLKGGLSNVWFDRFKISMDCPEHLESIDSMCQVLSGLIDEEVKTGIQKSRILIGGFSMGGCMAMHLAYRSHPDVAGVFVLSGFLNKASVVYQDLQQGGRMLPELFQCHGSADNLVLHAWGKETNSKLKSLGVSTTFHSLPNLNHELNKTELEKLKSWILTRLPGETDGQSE
As to conditions: Neuro2a, 3 nM.

Assay [7] concerns the target T5, Serine hydrolase-like protein (Mus musculus) (UniProt Q9EPB5).
T5 sequence (whole entry): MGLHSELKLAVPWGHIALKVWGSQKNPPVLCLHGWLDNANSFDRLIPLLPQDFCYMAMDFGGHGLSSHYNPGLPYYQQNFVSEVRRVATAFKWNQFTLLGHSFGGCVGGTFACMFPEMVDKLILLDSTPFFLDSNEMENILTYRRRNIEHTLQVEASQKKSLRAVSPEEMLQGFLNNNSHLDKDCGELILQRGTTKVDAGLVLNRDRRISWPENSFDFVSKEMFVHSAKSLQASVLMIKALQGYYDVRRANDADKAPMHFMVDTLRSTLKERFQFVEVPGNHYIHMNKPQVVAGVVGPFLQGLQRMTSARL
As to conditions: Neuro2a, 3 nM.

Sequence of Fatty acid synthase (Mus musculus) (P19096 whole entry): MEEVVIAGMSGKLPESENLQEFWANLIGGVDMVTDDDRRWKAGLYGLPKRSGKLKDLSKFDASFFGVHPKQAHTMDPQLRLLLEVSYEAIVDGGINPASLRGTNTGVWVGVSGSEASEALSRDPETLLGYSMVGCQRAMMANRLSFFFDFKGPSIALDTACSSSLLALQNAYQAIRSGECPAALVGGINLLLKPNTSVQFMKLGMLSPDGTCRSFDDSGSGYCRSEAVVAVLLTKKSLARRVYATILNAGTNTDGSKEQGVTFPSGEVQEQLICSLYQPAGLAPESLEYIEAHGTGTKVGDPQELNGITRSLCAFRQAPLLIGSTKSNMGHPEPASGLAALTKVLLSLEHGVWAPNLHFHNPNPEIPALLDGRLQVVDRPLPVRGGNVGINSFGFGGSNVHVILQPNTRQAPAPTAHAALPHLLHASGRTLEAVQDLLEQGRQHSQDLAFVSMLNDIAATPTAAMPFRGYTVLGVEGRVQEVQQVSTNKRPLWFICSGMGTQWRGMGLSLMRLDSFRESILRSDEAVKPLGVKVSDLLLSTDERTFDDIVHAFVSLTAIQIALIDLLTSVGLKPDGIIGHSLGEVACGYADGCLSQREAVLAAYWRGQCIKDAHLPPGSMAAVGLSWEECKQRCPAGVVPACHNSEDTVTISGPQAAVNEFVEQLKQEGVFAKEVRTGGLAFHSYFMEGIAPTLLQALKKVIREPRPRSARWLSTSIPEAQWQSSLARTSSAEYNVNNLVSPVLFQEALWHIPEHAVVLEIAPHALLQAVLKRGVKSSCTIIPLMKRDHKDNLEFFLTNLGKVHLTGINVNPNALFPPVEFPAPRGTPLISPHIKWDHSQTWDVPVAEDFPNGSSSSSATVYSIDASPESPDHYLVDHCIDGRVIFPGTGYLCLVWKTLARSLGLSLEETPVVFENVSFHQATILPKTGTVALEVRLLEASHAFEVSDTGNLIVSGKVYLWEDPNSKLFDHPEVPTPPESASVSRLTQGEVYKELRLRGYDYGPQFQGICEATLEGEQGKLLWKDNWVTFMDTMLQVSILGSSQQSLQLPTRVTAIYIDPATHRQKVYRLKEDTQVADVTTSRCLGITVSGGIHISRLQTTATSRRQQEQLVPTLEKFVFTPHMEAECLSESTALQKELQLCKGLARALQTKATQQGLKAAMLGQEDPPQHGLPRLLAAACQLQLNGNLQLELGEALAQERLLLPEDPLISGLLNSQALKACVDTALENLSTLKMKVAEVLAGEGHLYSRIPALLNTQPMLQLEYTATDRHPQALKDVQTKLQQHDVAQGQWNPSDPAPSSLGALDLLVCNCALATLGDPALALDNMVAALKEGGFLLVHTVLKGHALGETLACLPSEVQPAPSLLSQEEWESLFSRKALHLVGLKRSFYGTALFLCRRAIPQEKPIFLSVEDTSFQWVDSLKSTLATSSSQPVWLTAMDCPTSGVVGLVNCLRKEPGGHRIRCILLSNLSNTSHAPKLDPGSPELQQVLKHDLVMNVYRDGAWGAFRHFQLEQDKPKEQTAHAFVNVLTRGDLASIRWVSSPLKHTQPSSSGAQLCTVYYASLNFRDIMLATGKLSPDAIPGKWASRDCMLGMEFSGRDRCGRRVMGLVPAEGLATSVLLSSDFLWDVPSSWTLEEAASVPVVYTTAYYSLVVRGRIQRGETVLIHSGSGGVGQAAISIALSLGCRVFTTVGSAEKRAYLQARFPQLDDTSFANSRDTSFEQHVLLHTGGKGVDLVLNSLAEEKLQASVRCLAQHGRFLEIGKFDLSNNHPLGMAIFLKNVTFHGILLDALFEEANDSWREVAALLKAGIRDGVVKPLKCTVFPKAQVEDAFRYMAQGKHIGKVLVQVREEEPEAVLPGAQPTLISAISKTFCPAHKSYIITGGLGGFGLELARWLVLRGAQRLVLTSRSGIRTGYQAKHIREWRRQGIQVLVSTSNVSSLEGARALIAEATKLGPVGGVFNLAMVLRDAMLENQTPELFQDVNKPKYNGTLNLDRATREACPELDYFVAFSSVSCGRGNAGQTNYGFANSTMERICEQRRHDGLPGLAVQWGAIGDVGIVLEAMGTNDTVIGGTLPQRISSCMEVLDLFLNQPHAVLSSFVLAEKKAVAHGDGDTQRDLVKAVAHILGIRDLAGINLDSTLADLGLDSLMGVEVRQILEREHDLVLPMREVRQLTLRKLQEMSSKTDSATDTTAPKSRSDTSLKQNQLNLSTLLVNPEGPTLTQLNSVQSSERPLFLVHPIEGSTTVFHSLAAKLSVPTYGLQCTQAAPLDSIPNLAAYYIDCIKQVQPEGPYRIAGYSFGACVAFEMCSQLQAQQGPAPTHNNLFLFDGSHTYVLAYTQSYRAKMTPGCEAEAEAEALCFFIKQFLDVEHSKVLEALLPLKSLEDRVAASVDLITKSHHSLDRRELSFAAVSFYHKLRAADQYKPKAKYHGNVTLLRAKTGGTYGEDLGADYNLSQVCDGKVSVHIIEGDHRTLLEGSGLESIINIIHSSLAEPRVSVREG

For orientation: inhibition means the relative decrease from the control value, in per cent. Regarding `O=C(N1CCCCC1c1ccccc1)n1cc(-c2ccc(-c3cccc(CO)c3)cc2)nn1` (racemic), the inhibition is 0% in assay [1]; less than 50% in assay [2]; less than 50% in assay [3]; less than 50% in assay [4]; less than 50% in assay [5]; less than 50% in assay [6]. The compound further gave an inhibition in assay [7] of less than 50%.
For the compound `O=C(c1cccc(-c2ccc(-c3cn(C(=O)N4CCCCC4c4ccccc4)nn3)cc2)c1)N1CCCCC1` (racemic), the inhibition in assay [1] was 0%; in assay [2] it was less than 50%; in assay [3], less than 50%; in assay [4], less than 50%; in assay [5], less than 50%; in assay [6], less than 50%. Besides, the inhibition in assay [7] is less than 50%.
As to `O=C(O)c1cccc(-c2ccc(-c3cn(C(=O)N4CCCCC4Cc4ccccc4)nn3)cc2)c1` (racemic), the inhibition in assay [1] was 50%; in assay [2], less than 50%; in assay [3], less than 50%; in assay [4] it was less than 50%; in assay [5], less than 50%; in assay [6], less than 50%. Further, the inhibition in assay [7] is less than 50%.

For the origin of these results see ChEMBL document CHEMBL3259629, “Discovery and optimization of piperidyl-1,2,3-triazole ureas as potent, selective, and in vivo-active inhibitors of α/β-hydrolase domain containing 6 (ABHD6)” (J Med Chem, 2013).
